Assay results as given in ChEMBL document CHEMBL1137968, “Carbazates as potent inhibitors of hormone-sensitive lipase” (Bioorg Med Chem Lett, 2004).

Columns and labels:
[1] = target: T1, Hormone-sensitive lipase (Homo sapiens) (UniProt Q05469); test: Inhibition of recombinant human hormone sensitive lipase (HSL); parameters: concentration or dose not given beside the values; conditions: concentration not given here
T1 sequence (whole entry): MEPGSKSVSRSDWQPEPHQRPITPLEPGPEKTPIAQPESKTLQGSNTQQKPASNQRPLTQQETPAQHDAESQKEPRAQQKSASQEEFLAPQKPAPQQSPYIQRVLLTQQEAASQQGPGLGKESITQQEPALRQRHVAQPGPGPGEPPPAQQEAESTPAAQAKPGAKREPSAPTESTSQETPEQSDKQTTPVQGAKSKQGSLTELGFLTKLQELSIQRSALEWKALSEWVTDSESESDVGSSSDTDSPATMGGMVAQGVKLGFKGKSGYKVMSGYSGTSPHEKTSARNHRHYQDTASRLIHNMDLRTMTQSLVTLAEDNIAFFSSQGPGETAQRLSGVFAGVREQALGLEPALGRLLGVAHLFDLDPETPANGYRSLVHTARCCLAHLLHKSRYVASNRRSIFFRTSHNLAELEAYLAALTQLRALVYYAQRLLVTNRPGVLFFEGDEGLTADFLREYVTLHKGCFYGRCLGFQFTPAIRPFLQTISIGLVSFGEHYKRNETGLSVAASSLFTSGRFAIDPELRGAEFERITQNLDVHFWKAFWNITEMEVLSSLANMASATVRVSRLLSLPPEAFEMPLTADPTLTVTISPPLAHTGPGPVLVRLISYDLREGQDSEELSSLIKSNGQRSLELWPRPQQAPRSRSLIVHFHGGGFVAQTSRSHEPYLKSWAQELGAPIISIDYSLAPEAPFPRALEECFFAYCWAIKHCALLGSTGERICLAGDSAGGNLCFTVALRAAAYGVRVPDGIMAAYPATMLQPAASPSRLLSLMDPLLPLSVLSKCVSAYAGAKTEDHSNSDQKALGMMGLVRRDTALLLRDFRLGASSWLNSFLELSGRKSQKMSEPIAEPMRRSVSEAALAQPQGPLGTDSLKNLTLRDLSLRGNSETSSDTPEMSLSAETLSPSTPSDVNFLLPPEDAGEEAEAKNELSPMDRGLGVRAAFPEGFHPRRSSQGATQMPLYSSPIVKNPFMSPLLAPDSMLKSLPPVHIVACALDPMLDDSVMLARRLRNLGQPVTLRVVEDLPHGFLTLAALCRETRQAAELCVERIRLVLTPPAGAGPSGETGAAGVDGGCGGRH
Summary of the method: (§1)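 Purified recombinant human HSL (specific activity 2.6 U/mg protein) with triolein substrate. Activity measured at 37 °C as ³H-oleic acid release over time from a ³H-trioleoylglycerol emulsion stabilized with phospholipids. Bovine serum albumin served as fatty acid acceptor.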

Hormone-sensitive lipase = target: T2, Hormone-sensitive lipase (Homo sapiens, UniProt Q05469); test: Inhibition of human recombinant hormone sensitive lipase.; summary of the method: as §1
T2 sequence (Q05469 whole entry): T1 sequence (whole entry)

SMILES | inhibition [1] | IC50 (Hormone-sensitive lipase)
O=C(NN1CCc2ccccc2C1)Oc1ccc(C(=O)c2ccccc2)cc1 | 21% | –
O=C(NN1CCCC1)Oc1ccc(Cl)cc1 | 100% | 24 nM
CC(C)(C)OC(=O)NN1CCc2ccccc2C1 | 8% | –
O=C(NN1CCc2ccccc2C1)Oc1c(Cl)cccc1Cl | 3% | –
O=C(NN1CCOCC1)Oc1ccc(Cl)cc1 | 99% | 184 nM
CN1CCN(NC(=O)Oc2ccc(Cl)cc2)CC1 | 98% | 515 nM
CC(C)(C)C1CCC(C(=O)Nc2ccc(OC(=O)NN3CCOCC3)cc2)CC1 (stereo unspecified) | 100% | 1 nM
CC(C)(C)OC(=O)Nc1ccc(OC(=O)NN2CCc3ccccc3C2)cc1 | 98% | –
CCCC(=O)Nc1ccc(OC(=O)NN2CCOCC2)cc1 | 84% | 3200 nM
O=C(NN1CCc2ccccc2C1)Oc1ccc(Cc2ccccc2)cc1 | 97% | 97 nM
CC(=O)Nc1ccc(OC(=O)NN2CCc3ccccc3C2)cc1 | 7% | –
CCOC(=O)NN1CCc2ccccc2C1 | 9% | –
COc1ccccc1OC(=O)NN1CCc2ccccc2C1 | 76% | –
CC1c2ccccc2CCN1NC(=O)Oc1ccc(Cl)cc1 (stereo unspecified) | 91% | 32 nM
O=C(NN1CCc2ccccc2C1)Oc1ccccc1 | – | 205 nM
CC(=O)Nc1ccc(OC(=O)NN2CCOCC2)cc1 | 20% | –
O=C(NN1CCCCC1)Oc1ccc(Cl)cc1 | 99% | –
O=C(NN1CCOCC1)Oc1ccc(NC(=O)C2CCCCC2)cc1 | 99% | 10 nM
O=C(Cc1ccc(OC(=O)NN2CCOCC2)cc1)OCc1ccccc1 | 100% | 5 nM
COC(=O)c1ccc(OC(=O)NN2CCc3ccccc3C2)cc1 | 57% | –
CCOC(=O)Cc1ccc(OC(=O)NN2CCOCC2)cc1 | 99% | 138 nM
CC(C)(C)CC(=O)Nc1ccc(OC(=O)NN2CCOCC2)cc1 | 99% | 47 nM
CC1Cc2ccccc2CN1NC(=O)Oc1ccc(Cl)cc1 (stereo unspecified) | 99% | 35 nM
O=C(NN1CCc2ccccc2C1)OCc1ccccc1 | 4% | –
COc1ccc(OC(=O)NN2CCc3ccccc3C2)cc1 | 97% | –
CN(C(=O)Oc1ccc(Cl)cc1)N1CCc2ccccc2C1 | 2% | –
COC(=O)Cc1ccc(OC(=O)NN2CCOCC2)cc1 | 95% | 716 nM
O=C(NN1CCc2ccccc2C1)Oc1ccc(Cl)cc1 | 98% | –
